Hits are enriched below; roughly 3.5% of the tested compounds scored in any of these assays.
MrgX1 antag – antagonists of human MrgX1 receptor, primary screen, HEK293 cells, Fluo-4 calcium flux; B-score at 10 µM; actives 1.3% (n = 310,000); BAM8-22 antagonism; active compounds read low; Mas-related G-protein coupled receptor member X1 (Homo sapiens), Q96LB2; AID 588676, 2011;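 active means calcium-response B-score plate-corrected more than 3 library SD below zero, starting fluorescence within 5 deviations, no agonist response on first addition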;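 further: peak minus trough fluorescence over baseline after final BAM8-22 challenge near maximal dose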
Target sequence (Q96LB2 whole entry, looked up): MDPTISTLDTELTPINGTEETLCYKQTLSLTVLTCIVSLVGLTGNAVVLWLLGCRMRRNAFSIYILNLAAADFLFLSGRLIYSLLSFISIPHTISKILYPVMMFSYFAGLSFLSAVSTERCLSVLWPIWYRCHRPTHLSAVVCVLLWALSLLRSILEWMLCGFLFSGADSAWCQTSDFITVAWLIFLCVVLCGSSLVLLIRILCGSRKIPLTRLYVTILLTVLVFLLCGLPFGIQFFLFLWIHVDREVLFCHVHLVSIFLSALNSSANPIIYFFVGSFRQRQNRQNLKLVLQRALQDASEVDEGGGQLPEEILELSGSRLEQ
RGS4 act – RGS4 potentiators or activators, primary screen, cell-based, HEK293 M3R inducible RGS4, calcium flux | B-score at 10 µM | actives 0.92% (n = 310,000) | carbachol calcium flux Fluo4; active compounds read low | AID 463111, 2010;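 active means B-score of the integrated calcium signal more than 4 SD below the library mean, with starting fluorescence not abnormally high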;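 further: negative B-score means reduced calcium response which marks RGS4 activation or potentiation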
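Assay system: HEK293 FlpIn-TREx cells, stable M3R, doxycycline-inducible RGS4 / Probe or stimulus: carbachol, ECmax concentration / Times: overnight RGS4 induction, 30 min dye load 37 °C, 20 min compound RT / Signal: kinetic calcium fluorescence imaging with Fluo4-AM dye, 2 µM / Measure: Agonist-evoked peak-minus-minimum fluorescence over baseline, integrated ratio, B score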
MrgX1 PAM – positive allosteric modulators of MrgX1, primary screen, HEK293 cells, Fluo-4 calcium flux. AID 588675, 2011. Mas-related G-protein coupled receptor member X1 (Homo sapiens), Q96LB2. FDSS; active compounds read high. actives 0.63% (n = 310,000). B-score at 10 µM;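 active means plate-corrected calcium response at least 3 library SD above typical, normal starting fluorescence, not activating the receptor alone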;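 further: compound read alongside a low EC10 to EC30 dose of BAM8-22 agonist; peak minus trough fluorescence over baseline measured at the second addition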
MrgX1 agonist – agonists of human MrgX1 receptor, primary screen, HEK293 cells, Fluo-4 calcium flux; actives 0.44% (n = 310,000); Mas-related G-protein coupled receptor member X1 (Homo sapiens), Q96LB2; B-score at 10 µM; Fluo-4 calcium fluorescence, agonist mode; active compounds read high; AID 588627, 2011;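 active means calcium response B-score plate-corrected fluorescence ratio at least 3 library SD, with starting fluorescence B-score inside 5 SD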
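Material – MrgX1-expressing HEK293 cells · Input – 15,000 cells seeded per well · Dosing – compound as first of three additions · Times – overnight seeding, then 1 h dark dye loading · Measured by – kinetic Fluo-4 NW fluorescence of intracellular calcium · Read-out – B-scored fluorescence response ratio · Benchmarks – positive and negative control wells on each plate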
RGS4 block – RGS4 inhibitors, primary screen, cell-based, HEK293 M3R inducible RGS4, calcium flux. actives 0.45% (n = 310,000). Fluo-4 calcium flux; active compounds read high; triggered by carbachol at its EC20. AID 463165, 2010. B-score at 10 µM. Regulator of G-protein signaling 4 (Homo sapiens), P49798;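 active means B-score, a plate-corrected calcium signal, over three deviations above library mean, with baseline fluorescence within five deviations of library mean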;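 further: RGS4 expression induced by doxycycline in cells with stable M3 receptor; B-score is computed from the integrated fluorescence ratio over baseline after carbachol; higher B-score means a larger calcium signal and so more RGS4 inhibition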
Target sequence (P49798 whole entry, looked up): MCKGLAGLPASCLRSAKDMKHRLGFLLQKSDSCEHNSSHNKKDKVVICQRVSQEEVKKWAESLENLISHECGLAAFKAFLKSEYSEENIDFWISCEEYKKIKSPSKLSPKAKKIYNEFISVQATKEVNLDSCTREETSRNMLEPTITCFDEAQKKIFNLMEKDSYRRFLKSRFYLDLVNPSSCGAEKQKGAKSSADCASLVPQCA
RGS4 activ val – reduced carbachol calcium response, RGS4-induced M3R cells, confirmation, RGS4 activator project, cell-based, HEK293 M3R/RGS4 inducible, calcium flux, duplicate | AID 602282, 2012 | actives 89% (n = 1,100) | inhibition, % at 10 µM | shares compounds with RGS4 act | carbachol calcium flux Fluo4;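 active means inhibition above 3 SD of the buffer control wells, cut at about 41% in these data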;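 further: signal is the integrated peak-minus-minimum Fluo4 fluorescence over baseline ratio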
M3R Ca counter – activity in cells without induced RGS4 expression; shares compounds with RGS4 act; HEK293 M3R non-induced RGS4, Fluo4 calcium flux; after carbachol challenge at its EC90; inhibition, % at 10 µM; actives 82% (n = 1,100);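 active means inhibition exceeding 3 SD of buffer-only control wells, cut at about 26% in these data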;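 further: percent drop in integrated peak-minus-baseline over baseline Fluo4 ratio after carbachol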
RGS4 block valid – enhanced carbachol calcium response, M3R/RGS4 cells, RGS4 inhibitor project, cell-based, validation screen, HEK293 M3R/RGS4, calcium flux; shares compounds with RGS4 block; carbachol calcium Fluo-4 fluorescence; carbachol added at its EC20; 0 = buffer wells, 100 = carbachol control; calcium response, % at 10 µM; actives 65% (n = 1,700); AID 492999, 2010;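 active means duplicate-averaged calcium response above the buffer-only control mean plus 5 SD of those controls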;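 further: integrated fluorescence ratio F max minus min over baseline F0; higher response in RGS4-induced cells means RGS4 inhibition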
M3R Ca ctr – carbachol calcium response in non-induced M3R cells, confirmation, counter-screen for RGS4 inhibitor project, cell-based, HEK293 M3R; actives 20% (n = 1,900); carbachol calcium Fluo-4; submaximal (EC20) carbachol stimulus; buffer wells 0%, carbachol control wells 100%; activity (percent), % at 10 µM; shares compounds with RGS4 block; call rule not given here;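 further: RGS4 induction absent so cells express M3R without RGS4; higher means more calcium signal and flags a non-specific hit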
RGS4 inh ctr2 – second counter-screen for RGS4 inhibitors: non-induced cells without carbachol; shares compounds with RGS4 block; HEK293 M3R/RGS4 non-induced, Fluo-4 calcium, no carbachol; normalised: buffer wells 0%, carbachol wells 100%; calcium response (agonist-mode artifact), % at 10 µM; actives 22% (n = 1,900); AID 493001;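 active means duplicate-averaged calcium rise in uninduced cells above buffer wells' mean plus 5 SD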
MrgX1 ag confirm – MrgX1 receptor agonists, duplicate retest, confirmation, HEK293 cells, Fluo-4 calcium flux; shares compounds with MrgX1 agonist; Fluo-4 calcium fluorescence, FDSS; activation, % at 10 µM; actives 78% (n = 600); AID 602412, 2012;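 active means calcium signal rise, corrected for plate position, at least 3 library SD high, with starting brightness within 5 such deviations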
MrgX1 ant reconf – MrgX1 receptor antagonists, duplicate retest, confirmation, HEK293 cells, Fluo-4 calcium flux. actives 19% (n = 2,300). AID 602420, 2012. shares compounds with MrgX1 antag. remaining BAM8-22 calcium response % of control (active compounds read low), % at 10 µM. BAM8-22 calcium flux; active compounds read low;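 active means remaining agonist calcium response no higher than 100% minus 3 SD of agonist-only control wells, with starting fluorescence near control levels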;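 further: agonist BAM8-22 given at a near maximal EC90 to ECmax level; peak minus minimum fluorescence divided by baseline after agonist addition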
HEK293 Ca flux – nonspecific calcium signal in parental HEK293, confirmation, counter-screen for MrgX1 antagonist project, parental HEK293 cells, Fluo-4 calcium flux | fluorescence ratio F(max-min)/F0 at 10 µM | Fluo-4 calcium fluorescence, FDSS | shares compounds with MrgX1 antag | actives 2% (n = 4,000);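 active means duplicate-averaged calcium fluorescence ratio at least three times the standard deviation of buffer wells, a nonspecific response in parental cells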
HEK293 Ca counter – calcium response in parental HEK293 cells, primary screen, counter-screen for MrgX1 allosteric activator project, cell-based, Fluo-4 calcium flux, duplicate. actives 0.4% (n = 4,000). shares compounds with MrgX1 antag. Fluo-4 fluorescence ratio; active compounds read high. AID 624114, 2012. fluorescence ratio F(max-min)/F0 at 10 µM;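 active means calcium fluorescence ratio, averaged over duplicates, at least 3 SD of the buffer-well ratio, meaning a nonspecific response in receptor-free cells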;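 further: untransfected parental HEK293 lacking MrgX1 used as counterscreen for MrgX1 allosteric activators; fluorescence change taken during the second addition on a kinetic imager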
HEK293 Ca cntr2 – calcium response in parental HEK293 cells, primary screen, counter-screen for MrgX1 agonist project, cell-based, Fluo-4 calcium flux, duplicate, agonist mode; actives 8.7% (n = 4,000); Fluo-4 calcium fluorescence (FDSS); active compounds read high; fluorescence ratio F(max-min)/F0 at 10 µM; AID 624115, 2012; shares compounds with MrgX1 antag;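 active means calcium fluorescence ratio at least three times the spread of buffer wells, meaning a non-specific response in parental cells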
Numbers stand for hits; . = inactive; / = not tested or not shown.

SMILES | MrgX1 antag | RGS4 act | MrgX1 PAM | MrgX1 agonist | RGS4 block | RGS4 block valid | M3R Ca ctr | RGS4 inh ctr2 | others
O=S(=O)(Nc1cc2nc3ccccc3nc2n1Cc1ccccc1)c1ccc(Cl)cc1 | . | -14 | . | 45 | . | / | / | / | RGS4 activ val=94;M3R Ca counter=88;MrgX1 ag confirm=.;HEK293 Ca flux=0.037;HEK293 Ca counter=.;HEK293 Ca cntr2=.
CC1CCN(c2c(NCC3CCC(C(=O)NCc4ccccc4)CC3)c(=O)c2=O)CC1 (stereo unspecified) | . | . | . | . | . | / | . | .
O=C(NN1C(=O)C2C3C=CC(C3)C2C1=O)c1ccccc1 (stereo unspecified) | . | . | . | . | . | / | / | /
Cc1ccc(-n2nnnc2-c2cccc(C)c2)cc1 | . | . | . | . | . | / | / | /
Cc1ccc(-n2nc3c(=O)n(CC(=O)NCc4ccccn4)nc(C)c3c2C)cc1 | . | . | . | . | . | / | / | /
CCn1cc([N+](=O)[O-])c(C(=O)N2N=C(c3ccc4ccccc4c3)CC2c2ccccc2O)n1 (stereo unspecified) | . | . | . | . | . | / | . | .
O=C(O)CSc1nc(-c2ccccc2)nc2c1oc1ccccc12 | . | . | . | . | . | . | . | .
COc1cccc(CNC(=O)C(CC(C)C)NC(=O)c2ccccc2C)c1 (stereo unspecified) | . | . | . | . | . | / | / | /
CNS(=O)(=O)c1cccc(C(=O)NCC(c2ccco2)N(C)C)c1 (stereo unspecified) | . | . | . | . | . | / | / | /
Cc1ccc(-n2ccc(=O)c(C(=O)Nc3ccc(S(=O)(=O)Nc4onc(C)c4C)cc3)n2)cc1 | . | . | . | . | . | / | . | .
Cc1nn(CC(=O)NCCc2cccs2)c(=O)c2nn(-c3ccccc3)c(C)c12 | . | . | . | . | . | / | . | 35%
Cc1ccc2oc(C(=O)NC3CCS(=O)(=O)C3)cc(=O)c2c1 (stereo unspecified) | . | . | . | . | . | / | / | /
CCCCN(C)c1nc(-c2ccco2)c2c(c1C#N)CC(C)(C)OC2 | . | . | . | 28 | 7.2 | . | . | 34% | MrgX1 ag confirm=84%;HEK293 Ca flux=.;HEK293 Ca counter=.;HEK293 Ca cntr2=.
CCOC(=O)c1ccc(NC(=S)N2CCSC2c2ccc(Cl)cc2)cc1 (stereo unspecified) | -6.3 | -8.8 | . | . | . | / | / | / | RGS4 activ val=94;M3R Ca counter=91;MrgX1 ant reconf=58%;HEK293 Ca flux=.;HEK293 Ca counter=49;HEK293 Ca cntr2=.
COc1ccc(C(=O)NCCN2C(=O)S/C(=C\c3cccnc3)C2=O)cc1[N+](=O)[O-] | . | . | . | . | . | . | . | .
COc1ccccc1CNC(=O)COC(=O)Cn1cnc2ccccc21 | . | . | . | . | . | / | / | /
COc1ccc(S(=O)(=O)N2CCC(C(=O)Nc3ccc(S(=O)(=O)N4CCCC4)cc3)CC2)cc1OC | . | . | . | . | . | / | / | /
COc1ccc(-c2nc(CSCC(=O)NCCCN3CCCC3=O)c(C)o2)cc1OC | . | . | . | . | . | / | / | /
Cc1cnnn1-c1ccc(C(=O)CCl)cc1 | . | . | . | 28 | 11 | 86% | 38% | 19% | MrgX1 ag confirm=252%;HEK293 Ca flux=.;HEK293 Ca counter=.;HEK293 Ca cntr2=48
CCCCc1ccc(N/C(N)=N/c2nc(C)cc(C)n2)cc1 | . | -9.6 | . | 87 | . | / | / | / | RGS4 activ val=38;M3R Ca counter=84;MrgX1 ag confirm=511%;HEK293 Ca flux=.;HEK293 Ca counter=.;HEK293 Ca cntr2=113
O=c1[nH][nH]c(-c2ccccc2O)c1C(C[N+](=O)[O-])c1ccccc1 (stereo unspecified) | . | . | . | . | . | . | . | .
CC(C)(C)c1cc(NC(=O)c2cccc(S(=O)(=O)N3CCOCC3)c2)no1 | . | . | . | . | . | / | / | /
CCN(C#N)c1nc(NC(C)C)nc(NC(C)C)n1 | . | . | . | . | . | . | . | .
Cc1ccc(-c2ccc(/C=N\NC(=O)C3C(=O)NCC3c3ccccc3)o2)cc1Cl (stereo unspecified) | . | . | . | . | . | / | . | .
N#Cc1c(N2CCOCC2)nc(-c2ccco2)c2c1CCCC2 | . | . | . | . | . | . | . | .
Cc1occc1C(=O)NNC(=S)NC(=O)COc1ccc(Cl)cc1Cl | . | -9.05 | . | 70.9 | . | / | / | / | MrgX1 ag confirm=193.4%;HEK293 Ca flux=.;HEK293 Ca counter=.;HEK293 Ca cntr2=.
CCOC(=O)c1c(NC(=O)C(=O)N/N=C/c2ccc(O)c(OC)c2)sc2c1CCCCC2 | . | . | . | . | 12 | 37% | 54% | 18%
Cc1csc(NC(=O)CSCC(=O)O)c1-c1nc2ccccc2s1 | . | . | . | . | 11 | 34% | 50% | .
